Results published in ChEMBL document CHEMBL4406800, “Discovery of Potent Protease-Activated Receptor 4 Antagonists with in Vivo Antithrombotic Efficacy” (J Med Chem, 2019).

Key:
[1] = Clearance in rat at 2 mg/kg, po or 0.5 mg/kg, iv administered as infusion for 10 mins; assay type: ADME, organism-based; details: in vivo
[2] = system: Cynomolgus monkey; assay: Antithrombotic activity in cynomolgus monkey electrolytic carotid artery thrombosis assessed as reduction in thrombus weight at 10 mg/kg, po administered via gavage measured after 1.5 hrs relative to control; assay type: functional, Macaca fascicularis; parameters: scale not given: the % may be the effect or the level left
In short: (§1)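 Monkeys retired from earlier studies after a washout of at least 4 weeks, randomized to vehicle (n=8) or 0.4, 2 or 10 mg/kg (n=7 each). Dosed by oral gavage in 40/60 w/w TPGS/PEG400 at 2 ml/kg. Anesthetized and surgically prepared 1.5 h post-dose. Thrombosis and bleeding time measured in the same animal.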

[3] = Half life in monkey liver microsomes; assay type: ADME, Macaca mulatta, Microsome; details: rhesus monkey
[4] = Protein binding in mouse plasma; assay type: ADME, cell-free; details: read-out: PPB (converted)
[5] = Half life in rat at 2 mg/kg, po or 0.5 mg/kg, iv administered as infusion for 10 mins; assay type: ADME, organism-based; details: in vivo
[6] = Toxicity in cynomolgus monkey assessed as prolongation of kidney bleeding time at 10 mg/kg, po administered via gavage measured up to 20 mins; assay type: organism-based, Macaca fascicularis; details: in vivo
In short: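 Oral gavage at 10 mg/kg or vehicle (40/60 w/w TPGS/PEG400, 2 ml/kg) to monkeys, anesthetized 1.5 h later. Bleeding time taken by renal cortex incision: time until bleeding stopped with no re-bleeding for 30 s, monitored up to 20 min, done in triplicate.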

[7] = Oral bioavailability in monkey at 2 mg/kg; assay type: ADME, organism-based, Macaca mulatta; details: rhesus monkey, in vivo
In short: (§2)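 Dog and monkey dosing: iv 0.5 mpk as a 10 min infusion in PEG400 at 0.8 ml/kg. po 2 mpk in 40/60 TPGS/PEG400 at 0.5 mL/kg.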

[8] = Protein binding in human plasma; assay type: ADME, cell-free; details: read-out: PPB (converted)
[9] = Clearance in monkey at 2 mg/kg, po or 0.5 mg/kg, iv administered as infusion for 10 mins; assay type: ADME, organism-based, Macaca mulatta; details: rhesus monkey, in vivo; in short: as §2
[10] = molecular target: T1, Nuclear receptor subfamily 1 group I member 2 (Homo sapiens, UniProt O75469); assay: Activation of human PXR; assay type: ADME
T1 sequence (O75469 whole entry): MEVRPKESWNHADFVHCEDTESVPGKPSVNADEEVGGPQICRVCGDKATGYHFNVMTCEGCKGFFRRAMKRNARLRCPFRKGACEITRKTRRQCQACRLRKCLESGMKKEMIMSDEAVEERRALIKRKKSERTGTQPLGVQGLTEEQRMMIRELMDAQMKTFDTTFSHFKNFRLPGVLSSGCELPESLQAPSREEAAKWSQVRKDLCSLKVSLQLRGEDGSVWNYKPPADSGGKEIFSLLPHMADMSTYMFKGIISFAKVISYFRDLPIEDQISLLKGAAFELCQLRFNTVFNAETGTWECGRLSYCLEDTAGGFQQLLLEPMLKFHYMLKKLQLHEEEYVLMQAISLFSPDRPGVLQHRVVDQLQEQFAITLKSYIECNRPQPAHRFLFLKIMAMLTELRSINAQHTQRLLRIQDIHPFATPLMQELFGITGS

[11] = Half life in dog liver microsomes; assay type: ADME, Canis lupus familiaris, Microsome
[12] = molecular target: T2, Proteinase-activated receptor 1 (Homo sapiens, UniProt P25116); assay: Antagonist activity at PAR1 in human platelet rich plasma assessed as inhibition of SFFLRR-induced platelet aggregation preincubated for 5 mins followed by SFFLRR addition
T2 sequence (P25116 whole entry): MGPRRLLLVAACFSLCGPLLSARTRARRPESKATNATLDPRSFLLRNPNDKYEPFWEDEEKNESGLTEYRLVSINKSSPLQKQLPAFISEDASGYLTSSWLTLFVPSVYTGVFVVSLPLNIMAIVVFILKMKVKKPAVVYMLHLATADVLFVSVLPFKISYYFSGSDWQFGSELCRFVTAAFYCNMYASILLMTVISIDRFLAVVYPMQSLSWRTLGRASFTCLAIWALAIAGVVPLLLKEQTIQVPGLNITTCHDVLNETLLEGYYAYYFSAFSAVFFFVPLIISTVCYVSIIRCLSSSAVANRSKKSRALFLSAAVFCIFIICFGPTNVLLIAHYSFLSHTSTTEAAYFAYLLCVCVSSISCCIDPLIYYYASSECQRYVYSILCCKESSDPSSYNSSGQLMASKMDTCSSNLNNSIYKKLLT

[13] = Half life in monkey at 2 mg/kg, po or 0.5 mg/kg, iv administered as infusion for 10 mins; assay type: ADME, organism-based, Macaca mulatta; details: rhesus monkey, in vivo; in short: as §2
[14] = Protein binding in rat plasma; assay type: ADME, cell-free; details: read-out: PPB (converted)
[15] = Oral bioavailability in rat at 2 mg/kg; assay type: ADME, organism-based; details: in vivo
In short: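 Rat dosing: iv 0.5 mpk as a 10 min infusion in 25/75 propylene glycol/PEG400 at 2 ml/kg. po 2 mpk in 5/5/90 EtOH/TPGS/PEG300 at 5 mL/kg.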

[16] = Clearance in dog at 2 mg/kg, po or 0.5 mg/kg, iv administered as infusion for 10 mins; assay type: ADME, organism-based, Canis lupus familiaris; details: in vivo; in short: as §2
[17] = molecular target: hERG (KCNH2) (Homo sapiens, UniProt Q12809); assay: Inhibition of human ERG at 10 uM by patch clamp method
[18] = system: Cynomolgus monkey; assay: Antithrombotic activity in cynomolgus monkey electrolytic carotid artery thrombosis assessed as reduction in thrombus weight at 2 mg/kg, po administered via gavage measured after 1.5 hrs relative to control; assay type: functional, Macaca fascicularis; parameters: scale not given: the % may be the effect or the level left; in short: as §1
[19] = Protein binding in monkey plasma; assay type: ADME, cell-free, Macaca mulatta; details: rhesus monkey, read-out: PPB
[20] = Stability in rat liver microsomes assessed as parent compound remaining measured after 10 mins; assay type: ADME, Microsome; details: read-out: Stability
[21] = molecular target: T3, Proteinase-activated receptor 4 (Homo sapiens) (UniProt Q96RI0); assay: Displacement of [3H]BMS-986120 from His-tagged human PAR4 expressed in HEK293 cell membranes assessed as association rate constant
T3 sequence (whole entry): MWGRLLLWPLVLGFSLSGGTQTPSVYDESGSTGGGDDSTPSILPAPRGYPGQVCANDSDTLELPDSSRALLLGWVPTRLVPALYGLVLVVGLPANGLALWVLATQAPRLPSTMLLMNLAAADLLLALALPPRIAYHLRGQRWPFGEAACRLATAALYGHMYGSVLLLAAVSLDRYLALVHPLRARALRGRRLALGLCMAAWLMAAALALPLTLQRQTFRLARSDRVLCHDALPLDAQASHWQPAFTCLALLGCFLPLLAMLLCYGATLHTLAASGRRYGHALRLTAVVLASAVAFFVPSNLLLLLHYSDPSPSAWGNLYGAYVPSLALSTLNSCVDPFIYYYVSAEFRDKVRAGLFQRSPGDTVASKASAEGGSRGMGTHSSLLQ
In short: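 HEK293 membranes expressing PAR4. Association kinetics measured; values are mean ± standard deviation, n = 3.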

[22] = Oral bioavailability in dog at 2 mg/kg; assay type: ADME, organism-based, Canis lupus familiaris; details: in vivo; in short: as §2
[23] = Stability in human liver microsomes assessed as parent compound remaining measured after 10 mins; assay type: ADME, Microsome; details: liver microsomes, read-out: Stability
[24] = system: Cynomolgus monkey; assay: Antithrombotic activity in cynomolgus monkey electrolytic carotid artery thrombosis assessed as reduction in thrombus weight at 0.4 mg/kg, po administered via gavage measured after 1.5 hrs relative to control; assay type: functional, Macaca fascicularis; parameters: scale not given: the % may be the effect or the level left; in short: as §1
[25] = Protein binding in dog plasma; assay type: ADME, cell-free, Canis lupus familiaris; details: read-out: PPB
[26] = Half life in mouse liver microsomes; assay type: ADME, Microsome
[27] = molecular target: T3, Proteinase-activated receptor 4 (Homo sapiens); assay: Displacement of [3H]BMS-986120 from His-tagged human PAR4 expressed in HEK293 cell membranes assessed as dissociation rate constant measured after 2 hrs
[28] = Half life in dog at 2 mg/kg, po or 0.5 mg/kg, iv administered as infusion for 10 mins; assay type: ADME, organism-based, Canis lupus familiaris; details: in vivo; in short: as §2
[29] = system: Cynomolgus monkey; assay: Antithrombotic activity in cynomolgus monkey electrolytic carotid artery thrombosis assessed as reduction in thrombus weight administered via oral gavage measured after 1.5 hrs; assay type: functional, organism-based; details: Macaca fascicularis; in short: as §1
[30] = molecular target: CYP450 (isoform not stated) (Homo sapiens, UniProt P04798+P05177+P05181+P08684+P10632+P10635+P11509+P11712+P13584+P20813+P20815+P20853+P24462+P24903+P33260+P33261+P51589+P78329+P98187+Q02928+Q08477+Q16678+Q16696+Q5TCH4+Q6VVX0+Q7Z449+Q8TAV3+Q96SQ9+Q9HB55); assay: Inhibition of CYP450 in human liver microsomes; assay type: ADME

Sequence of hERG (KCNH2) (Q12809 whole entry): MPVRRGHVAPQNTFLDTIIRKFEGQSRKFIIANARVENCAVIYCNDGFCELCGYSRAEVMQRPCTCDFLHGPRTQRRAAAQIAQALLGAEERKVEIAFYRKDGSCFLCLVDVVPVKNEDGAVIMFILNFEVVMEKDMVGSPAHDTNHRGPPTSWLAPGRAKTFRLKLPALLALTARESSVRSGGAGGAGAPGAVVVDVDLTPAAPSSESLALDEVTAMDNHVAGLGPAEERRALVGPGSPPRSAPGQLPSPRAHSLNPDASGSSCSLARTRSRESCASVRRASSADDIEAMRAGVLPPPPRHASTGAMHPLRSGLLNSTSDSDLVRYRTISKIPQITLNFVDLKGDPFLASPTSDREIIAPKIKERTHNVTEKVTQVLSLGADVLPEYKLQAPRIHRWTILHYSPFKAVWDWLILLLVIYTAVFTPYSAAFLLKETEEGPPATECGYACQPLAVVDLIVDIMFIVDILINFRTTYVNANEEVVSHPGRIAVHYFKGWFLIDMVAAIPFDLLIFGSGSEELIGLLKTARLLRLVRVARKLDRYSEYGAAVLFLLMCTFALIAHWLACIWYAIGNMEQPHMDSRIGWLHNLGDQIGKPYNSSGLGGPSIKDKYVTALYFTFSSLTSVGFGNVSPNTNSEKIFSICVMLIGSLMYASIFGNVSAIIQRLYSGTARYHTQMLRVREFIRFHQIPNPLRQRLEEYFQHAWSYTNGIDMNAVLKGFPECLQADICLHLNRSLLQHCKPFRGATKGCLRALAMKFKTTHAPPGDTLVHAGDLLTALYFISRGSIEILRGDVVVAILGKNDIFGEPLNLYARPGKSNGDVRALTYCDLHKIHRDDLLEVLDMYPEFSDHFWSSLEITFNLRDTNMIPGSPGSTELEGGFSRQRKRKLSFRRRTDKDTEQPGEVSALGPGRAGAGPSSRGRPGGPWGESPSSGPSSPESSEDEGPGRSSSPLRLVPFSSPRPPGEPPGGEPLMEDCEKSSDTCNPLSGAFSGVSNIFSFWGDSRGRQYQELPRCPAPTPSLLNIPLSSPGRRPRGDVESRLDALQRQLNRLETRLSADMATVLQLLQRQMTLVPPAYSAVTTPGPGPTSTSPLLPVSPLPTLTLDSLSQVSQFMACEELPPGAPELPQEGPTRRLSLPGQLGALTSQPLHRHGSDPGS

- clearance [1]: 10 mL/min/kg
- half-life [3]: 0.8 h
- fraction unbound [4]: 0.005
- half-life [5]: 6.9 h
- bioavailability [7]: 11%
- fraction unbound [8]: 0.004
- clearance [9]: 5.2 mL/min/kg
- EC50 [10]: > 50 µM
- half-life [11]: 1.67 h
- IC50 [12]: > 30 µM
- half-life [13]: 6.2 h
- fraction unbound [14]: 0.002
- bioavailability [15]: 11%
- clearance [16]: 1.6 mL/min/kg
- fraction unbound [19]: < 0.002
- remaining at 10 min [20]: 76%
- K [21]: 66700 M⁻¹ s⁻¹
- bioavailability [22]: 26%
- remaining at 10 min [23]: 85%
- fraction unbound [25]: ≤ 0.002
- half-life [26]: 2 h
- K [27]: 0.013 min⁻¹
- half-life [28]: 7 h
- IC50 [30]: > 40 µM
Compound: COc1cc(OCc2cccc(OCc3ccccc3)c2)c2cc(-c3cn4nc(OC)sc4n3)oc2c1
- Activity [2]: 38%
- Activity [6]: Non-Toxic
- inhibition at 10 µM [17]: ≤ 10%
- Activity [18]: 38%
- Activity [24]: 9%
- Activity [29]: Dose-dependent effect
